In ChEMBL document CHEMBL4840316, “Structure-based screening for the discovery of 1,2,4-oxadiazoles as promising hits for the development of new anti-inflammatory agents interfering with eicosanoid biosynthesis pathways” (Eur J Med Chem, 2021):
Calls of active or inactive are those of the source. No cut-off for these calls is given here.

Tests used:
[1] = target: T1, Prostaglandin E synthase (Homo sapiens) (UniProt O14684); test: Inhibition of mPGES-1 obtained from IL-beta stimulated human A549 cells microsomes assessed as residual activity by measuring conversion of PGH2 to PGE2 at 10 uM by cell-free RP-HPLC method; details: Microsome
T1 sequence (whole entry): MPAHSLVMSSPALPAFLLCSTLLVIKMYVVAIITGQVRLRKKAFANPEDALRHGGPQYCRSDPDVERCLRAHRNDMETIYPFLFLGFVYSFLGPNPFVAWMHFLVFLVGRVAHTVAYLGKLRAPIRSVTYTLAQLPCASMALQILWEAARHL
In short: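 Microsomes from A549 cells stimulated with IL-1β (1 ng/ml) for 48 h. Diluted in 0.1 M potassium phosphate pH 7.4 with 2.5 mM glutathione. Pre-incubated 15 min on ice with compound (single 10 µM, or 0.03–10 µM for the curve) or 1% DMSO. 20 µM PGH2 added for 1 min; stopped with FeCl3/citric acid containing 11β-PGE2 standard. PGE2 measured by SPE and RP-HPLC. n = 3.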

[2] = target: T2, Polyunsaturated fatty acid 5-lipoxygenase (Homo sapiens) (UniProt P09917); test: Inhibition of 5-LO in A23187/AA-stimulated human intact neutrophils assessed as reduction in LTB4/5-HETE formation by measuring residual activity at 10 uM measured after 20 mins by RP-HPLC method; type: tissue-based; details: Neutrophil
T2 sequence (whole entry): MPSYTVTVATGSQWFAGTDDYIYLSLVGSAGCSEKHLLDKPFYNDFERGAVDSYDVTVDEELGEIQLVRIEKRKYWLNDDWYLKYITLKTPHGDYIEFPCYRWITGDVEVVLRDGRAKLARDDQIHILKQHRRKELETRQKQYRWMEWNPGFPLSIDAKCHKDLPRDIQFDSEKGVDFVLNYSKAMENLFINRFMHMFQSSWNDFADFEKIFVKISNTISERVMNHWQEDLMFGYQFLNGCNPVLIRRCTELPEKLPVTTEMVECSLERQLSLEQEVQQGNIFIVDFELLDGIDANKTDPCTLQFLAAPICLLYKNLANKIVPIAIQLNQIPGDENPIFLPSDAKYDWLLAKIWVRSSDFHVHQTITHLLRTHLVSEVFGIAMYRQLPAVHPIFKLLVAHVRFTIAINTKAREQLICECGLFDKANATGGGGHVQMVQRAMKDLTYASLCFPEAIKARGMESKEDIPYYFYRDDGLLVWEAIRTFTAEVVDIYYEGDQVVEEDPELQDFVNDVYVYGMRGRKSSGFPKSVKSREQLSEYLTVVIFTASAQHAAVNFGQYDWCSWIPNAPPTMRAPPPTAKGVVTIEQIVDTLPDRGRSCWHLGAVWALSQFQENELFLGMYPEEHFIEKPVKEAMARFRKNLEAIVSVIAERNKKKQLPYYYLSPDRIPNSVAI
In short: (§1)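 Human neutrophils at 5 × 10^6/mL in PBS with 0.1% glucose and 1 mM CaCl2. Pre-incubated with compound or 0.1% DMSO for 10 min at 37 °C. Stimulated with 2.5 µM A23187, with or without 20 µM AA, for 10 min at 37 °C. Stopped with cold methanol; PGB1 internal standard. LTB4, its trans isomers and 5-HETE quantified by SPE and RP-HPLC; % of control.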

[3] = target: T2, Polyunsaturated fatty acid 5-lipoxygenase (Homo sapiens); test: Inhibition of 5-LO in A23187-stimulated human intact neutrophils assessed as reduction in LTB4/5-HETE formation by measuring residual activity at 10 uM measured after 20 mins by RP-HPLC method; type: tissue-based; details: Neutrophil; in short: as §1
Mus musculus [4] = test: Antiinflammatory activity in zymosan-induced CD-1 mouse peritonitis model assessed as reduction in zymosan-induced neutrophil recruitment at 10 mg/kg, ip treated with compound for 30 mins after 24 hrs zymosan stimulation by ELISA; type: functional, organism-based
In short: (§2)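 Male CD-1 mice (10–14 wk, 25–30 g), n = 6/group, injected i.p. with boiled zymosan A (500 mg/kg in PBS). Compound (0.1–10 mg/kg, DMSO/saline 1:3) given i.p. 30 min afterwards. Peritoneal lavage with 2 mL PBS at 4 or 24 h. Total leukocytes counted by automated counter with trypan blue, normalized to exudate. Mean ± S.D.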

Mus musculus [5] = test: Antiinflammatory activity in zymosan-induced CD-1 mouse peritonitis model assessed as reduction in zymosan-induced IL-6 level in peritoneal exudate at 3 mg/kg, ip treated with compound for 30 mins after 4 to 24 hrs zymosan stimulation by ELISA; type: functional, organism-based
Mus musculus [6] = test: Antiinflammatory activity in zymosan-induced CD-1 mouse peritonitis model assessed as reduction in zymosan-induced IL-1beta level in peritoneal exudate at 3 mg/kg, ip treated with compound for 30 mins after 4 to 24 hrs zymosan stimulation by ELISA; type: functional, organism-based
Mus musculus [7] = test: Antiinflammatory activity in zymosan-induced CD-1 mouse peritonitis model assessed as reduction in zymosan-induced neutrophil recruitment at 10 mg/kg, ip treated with compound for 30 mins after 4 hrs zymosan stimulation by ELISA; type: functional, organism-based; in short: as §2
Mus musculus [8] = test: Antiinflammatory activity in zymosan-induced CD-1 mouse peritonitis model assessed as reduction in zymosan-induced TNF-alpha level in peritoneal exudate at 3 mg/kg, ip treated with compound for 30 mins after 4 to 24 hrs zymosan stimulation by ELISA; type: functional, organism-based
A549 = test: Cytotoxicity against human A549 cells assessed as cell viability at 10 uM measured after 48 hrs by MTT assay; type: cell-based; details: a549, 48 h
In short: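 A549 cells in DMEM + 10% FBS, 2 × 10^4 per well, seeded in triplicate. Exposed to 10 µM compound or 0.1% DMSO for 48 h at 37 °C, 5% CO2. MTT added for 1 h, formazan dissolved in DMSO, absorbance read at 570 nm. Viability given as % of vehicle, n = 3.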

[9] = target: T3, Bifunctional epoxide hydrolase 2 (Homo sapiens) (UniProt P34913); test: Inhibition of recombinant human sEH expressed in sf9 insect cells assessed as residual activity at 10 uM using PHOME as substrate preincubated for 15 mins followed by substrate addition and measured after 60 mins relative to control; details: time 75.0 min
T3 sequence (whole entry): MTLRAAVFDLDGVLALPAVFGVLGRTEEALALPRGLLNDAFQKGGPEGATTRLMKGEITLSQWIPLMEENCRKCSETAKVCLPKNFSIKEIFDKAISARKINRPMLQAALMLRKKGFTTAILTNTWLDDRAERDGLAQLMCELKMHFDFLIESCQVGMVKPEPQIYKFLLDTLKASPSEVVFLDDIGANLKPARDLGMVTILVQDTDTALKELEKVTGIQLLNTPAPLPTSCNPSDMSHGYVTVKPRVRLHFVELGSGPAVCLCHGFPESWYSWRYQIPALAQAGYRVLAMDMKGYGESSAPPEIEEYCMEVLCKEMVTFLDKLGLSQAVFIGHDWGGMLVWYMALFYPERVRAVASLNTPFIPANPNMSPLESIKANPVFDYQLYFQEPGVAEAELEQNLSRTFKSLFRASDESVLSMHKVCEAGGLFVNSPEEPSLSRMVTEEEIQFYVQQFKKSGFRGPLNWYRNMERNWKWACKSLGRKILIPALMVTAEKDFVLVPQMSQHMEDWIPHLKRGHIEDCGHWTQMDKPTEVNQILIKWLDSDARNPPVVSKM
In short: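 Human recombinant sEH from baculovirus-infected Sf9 cells, affinity-purified. Diluted in 25 mM Tris pH 7 with 0.1 mg/mL BSA. Pre-incubated 15 min at room temperature with 10 µM compound or 0.1% DMSO. 50 µM PHOME added, run 60 min at room temperature, stopped with ZnSO4. Fluorescence read at ex 330 / em 465 nm.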

[10] = target: Prostaglandin G/H synthase 1 (Ovis aries) (UniProt P05979); test: Inhibition of ovine COX-1 assessed as residual activity at 10 uM using arachidonic acid as substrate preincubated for 5 mins by RP-HPLC method relative to control; details: time 10.0 min
Chain of Prostaglandin G/H synthase 1 (Ovis aries) (P05979 whole entry, looked up): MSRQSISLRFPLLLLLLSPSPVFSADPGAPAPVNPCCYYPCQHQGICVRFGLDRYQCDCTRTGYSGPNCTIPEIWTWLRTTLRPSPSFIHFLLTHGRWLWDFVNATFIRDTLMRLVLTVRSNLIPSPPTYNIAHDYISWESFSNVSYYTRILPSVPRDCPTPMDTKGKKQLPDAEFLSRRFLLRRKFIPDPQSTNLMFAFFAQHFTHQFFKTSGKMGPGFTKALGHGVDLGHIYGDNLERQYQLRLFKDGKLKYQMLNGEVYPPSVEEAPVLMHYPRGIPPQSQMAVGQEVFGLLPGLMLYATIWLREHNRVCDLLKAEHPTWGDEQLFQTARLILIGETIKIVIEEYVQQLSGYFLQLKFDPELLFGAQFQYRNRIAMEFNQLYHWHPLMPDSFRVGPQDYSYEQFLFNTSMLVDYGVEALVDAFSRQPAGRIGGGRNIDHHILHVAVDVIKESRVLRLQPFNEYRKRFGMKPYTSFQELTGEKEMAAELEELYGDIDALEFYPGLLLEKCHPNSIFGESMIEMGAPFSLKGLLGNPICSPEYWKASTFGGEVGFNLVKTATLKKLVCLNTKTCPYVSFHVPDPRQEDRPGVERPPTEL

Monocyte = test: Cytotoxicity against human monocyte cells assessed as cell viability at 10 uM measured after 24 hrs by MTT assay; type: cell-based
In short: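 Human monocytes isolated from PBMC by adherence, 0.2 × 10^6 per well in buffer. Exposed to 10 µM compound or 0.5% DMSO for 24 h (37 °C, 5% CO2). MTT for 2 h, then SDS lysis (10%, pH 4.5) for 17 h. Absorbance read at 570 nm; viability as % of vehicle, n = 3.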

[11] = target: T2, Polyunsaturated fatty acid 5-lipoxygenase (Homo sapiens); test: Inhibition of 5-LO (unknown origin) expressed in Escherichia coli BL21 assessed as residual activity at 10 uM by RP-HPLC method relative to control
In short: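 Human recombinant 5-LO expressed in E. coli BL21 and purified on ATP-agarose. 0.5 µg enzyme in 1 mL PBS + 1 mM EDTA pre-incubated with compound or 0.1% DMSO for 10 min on ice. Reaction started with 20 µM AA and 2 mM CaCl2, run 10 min at 37 °C, stopped with ice-cold methanol. Products analysed; activity as % of control.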

Activity [1] [%]	Activity [2] [%]	Activity [3] [%]	Compound	further results
81.9	29.6	84.3	Nc1ccc(O)c(-c2nc(-c3ccc(-c4ccsc4)cc3)no2)c1	–
–	–	–	C[C@@H]1C[C@H]2[C@@H]3CCC4=CC(=O)C=C[C@]4(C)[C@@]3(F)[C@@H](O)C[C@]2(C)[C@@]1(O)C(=O)CO	Activity (Mus musculus [4]): Active; Activity (Mus musculus [5]): Active; Activity (Mus musculus [6]): Active; Activity (Mus musculus [7]): Active; Activity (Mus musculus [8]): Active
84.1	> 100	> 100	Oc1cccc(-c2nc(-c3ccc(-c4ccsc4)cc3)no2)c1	–
84.7	61.3	78	CC(N)(Cc1ccc(O)cc1)c1nc(-c2ccc(-c3ccsc3)cc2)no1 (configuration not stated)	–
82.2	89.5	92.6	CC(=O)N1C[C@H](O)C[C@H]1c1nc(-c2ccc(-c3ccsc3)cc2)no1	–
67.6	50.3	47.5	N[C@H](c1ccc(O)cc1)c1nc(-c2ccc(-c3ccsc3)cc2)no1	–
93.1	65.2	73.6	OCc1ccc(Cc2nc(-c3ccc(-c4ccsc4)cc3)no2)cc1	–
82.7	74.4	95	N[C@@H](Cc1ccc(O)cc1)c1nc(-c2ccc(-c3ccsc3)cc2)no1	–
62.9	7.54	6.02	CC(c1ccc(O)cc1)c1nc(-c2ccc(-c3ccsc3)cc2)no1 (configuration not stated)	Activity (A549): Non-Toxic; Activity [9]: > 50%; Activity [10]: 22.5%; Activity (Monocyte): Non-Toxic; Activity [11]: 61.8%
63.2	99.3	59.7	c1cc(-c2nc(-c3ccc(-c4ccsc4)cc3)no2)c2cc[nH]c2c1	–
